# The source made the active and inactive calls. No cut-off for these calls is given here.
# Columns and labels:
# [1] = Inhibition of Bacillus subtilis gyrase
# [2] = Inhibition of Bacillus subtilis topoisomerase 4
# Enterococcus faecium [3] = assay: Antibacterial activity against vancomycin-resistant Enterococcus faecium B42762; type: functional
# Summary of the method: (§1)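 Broth microdilution per CLSI with modified incubation. Log-phase cultures in cation-adjusted Mueller-Hinton broth, seeded at 1 x 10^5 CFU/ml. Compounds from DMSO stocks, 1% DMSO final. Incubated 37°C, 16 to 20 h, shaken. Growth read as OD600. MIC is the lowest concentration with no apparent growth. Run in quadruplicate; highest value reported.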
# Escherichia coli [4] = assay: Antibacterial activity against Escherichia coli J53; type: functional
# Bacillus subtilis [5] = assay: Inhibition of DNA synthesis in Bacillus subtilis BD54; type: functional, organism-based
# Summary of the method: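 B. subtilis BD54 grown to log phase in C plus 50 medium; compound in DMSO added with [8-3H]adenine at time zero, at 5x or 1x MIC; samples over time. DNA = alkali-insensitive TCA-insoluble label; RNA = total TCA-insoluble minus DNA. Effect judged against diluent-control incorporation.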
# Enterococcus faecalis [6] = assay: Antibacterial activity against Enterococcus faecalis 29212; type: functional; summary of the method: as §1
# Streptococcus pneumoniae [7] = assay: Antibacterial activity against penicillin-resistant Streptococcus pneumoniae 700671; type: functional
# Summary of the method: (§2)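 Streptococci tested by CLSI broth microdilution in Mueller-Hinton broth with 5% defibrinated horse blood, log-phase inoculum at 1 x 10^5 CFU/ml. Incubated 37°C with shaking, 16 to 20 h, in 5% humidified CO2. Compounds at 1% DMSO final. MIC is the lowest concentration without growth by OD600. Quadruplicate; highest MIC reported.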
# Escherichia coli [8] = assay: Antibacterial activity against ciprofloxacin-resistant Escherichia coli XL1-Blue; type: functional; summary of the method: as §1
# Staphylococcus aureus [9] = assay: Antibacterial activity against Staphylococcus aureus 25923; type: functional; summary of the method: as §1
# Streptococcus pneumoniae [10] = assay: Antibacterial activity against Streptococcus pneumoniae 49619; type: functional; summary of the method: as §2
# Enterococcus faecium [11] = assay: Antibacterial activity against Enterococcus faecium 19434; type: functional; summary of the method: as §1
# Staphylococcus aureus [12] = assay: Antibacterial activity against Staphylococcus aureus Smith in presence of 10% FCS; type: functional
# Staphylococcus aureus [13] = assay: Antibacterial activity against ciprofloxacin-resistant Staphylococcus aureus Smith; type: functional; summary of the method: as §1
# Streptococcus pyogenes = assay: Antibacterial activity against Streptococcus pyogenes 12344; type: functional
# Bacillus thuringiensis [14] = assay: Antibacterial activity against Bacillus thuringiensis 33679; type: functional
# Staphylococcus aureus [15] = assay: Antibacterial activity against HB-EMAU-resistant Staphylococcus aureus Smith; type: functional; summary of the method: as §1
# Enterococcus faecium [16] = assay: Antibacterial activity against vancomycin-resistant Enterococcus faecium 1644; type: functional; summary of the method: as §1
# Staphylococcus aureus [17] = assay: Antibacterial activity against Staphylococcus aureus 1081; type: functional; summary of the method: as §1
# Pseudomonas aeruginosa = assay: Antibacterial activity against Pseudomonas aeruginosa 27853; type: functional
# Staphylococcus aureus [18] = assay: Antibacterial activity against methicillin-resistant Staphylococcus aureus 1132; type: functional; summary of the method: as §1
# Enterococcus faecalis [19] = assay: Antibacterial activity against vancomycin-resistant Enterococcus faecalis 51575; type: functional; summary of the method: as §1
# [20] = Cytotoxicity against human MRC5 cells; type: cell-based
# Summary of the method: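 MRC-5 human diploid fibroblasts, 4 x 10^3 cells per well, exposed to compound from DMSO stock (final 1%) in minimal essential medium with 10% fetal calf serum for 72 h at 37°C beside a DMSO-only control.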
# Enterococcus faecium [21] = assay: Antibacterial activity against vancomycin and linezolid-resistant Enterococcus faecium F118; type: functional; summary of the method: as §1
# Staphylococcus aureus [22] = assay: Antibacterial activity against methicillin-resistant Staphylococcus aureus 1123; type: functional; summary of the method: as §1
# Streptococcus pneumoniae [23] = assay: Antibacterial activity against penicillin-resistant Streptococcus pneumoniae 700670; type: functional; summary of the method: as §2
# Streptococcus pneumoniae [24] = assay: Antibacterial activity against penicillin-resistant Streptococcus pneumoniae 700673; type: functional; summary of the method: as §2
# Bacillus thuringiensis [25] = assay: Antibacterial activity against Bacillus thuringiensis 10792; type: functional
# Enterococcus faecalis [26] = assay: Antibacterial activity against vancomycin-resistant Enterococcus faecalis 700802; type: functional; summary of the method: as §1
# Enterococcus faecalis [27] = assay: Antibacterial activity against vancomycin-resistant Enterococcus faecalis 51299; type: functional; summary of the method: as §1
# Streptococcus pneumoniae [28] = assay: Antibacterial activity against penicillin-resistant Streptococcus pneumoniae 700677; type: functional; summary of the method: as §2
# Bacillus cereus [29] = assay: Antibacterial activity against Bacillus cereus 6464; type: functional
# Staphylococcus aureus [30] = assay: Antibacterial activity against methicillin-resistant Staphylococcus aureus B42876; type: functional; summary of the method: as §1
# [31] = test system: Stenotrophomonas maltophilia; assay: Antibacterial activity against Stenotrophomonas maltophilia 13637; type: functional
# Klebsiella pneumoniae = assay: Antibacterial activity against Klebsiella pneumoniae 5657; type: functional
# [32] = Therapeutic index, CC50 for MRC5 cells/MIC for Staphylococcus aureus Smith; type: cell-based; conditions: human
# Bacillus subtilis [33] = assay: Antibacterial activity against Bacillus subtilis BD54; type: functional
# Staphylococcus aureus [34] = assay: Antibacterial activity against mupirocin-resistant Staphylococcus aureus 777; type: functional; summary of the method: as §1
# Bacillus cereus [35] = assay: Antibacterial activity against Bacillus cereus 4342; type: functional
# Staphylococcus aureus [36] = assay: Antibacterial activity against HB-EMAU-resistant and ciprofloxacin-resistant Staphylococcus aureus Smith; type: functional; summary of the method: as §1
# Bacillus anthracis = assay: Antibacterial activity against Bacillus anthracis Sterne; type: functional
# Staphylococcus aureus [37] = assay: Antibacterial activity against Staphylococcus aureus Smith 13709; type: functional; summary of the method: as §1
# Streptococcus pneumoniae [38] = assay: Antibacterial activity against penicillin-resistant Streptococcus pneumoniae 700674; type: functional; summary of the method: as §2
# Staphylococcus aureus [39] = assay: Antibacterial activity against methicillin-resistant Staphylococcus aureus 1094; type: functional; summary of the method: as §1
# Staphylococcus aureus [40] = assay: Antibacterial activity against mupirocin-sensitive Staphylococcus aureus 2529; type: functional
smiles,measurement,setting,value
CCn1cc(C(=O)O)c(=O)c2ccc(C)nc21 [NALIDIXIC ACID],IC50,[1],149 µM
same,IC50,[2],1090 µM
CC1CN(c2c(F)cc3c(=O)c(C(=O)O)cn(C4CC4)c3c2F)CCN1 (stereo unspecified),MIC,Enterococcus faecium [3],40 µg/mL
same,MIC,Escherichia coli [4],0.01 µg/mL
same,Activity,Bacillus subtilis [5],Active
same,MIC,Enterococcus faecalis [6],0.313 µg/mL
same,MIC,Streptococcus pneumoniae [7],0.313 µg/mL
same,MIC,Escherichia coli [8],40 µg/mL
same,MIC,Staphylococcus aureus [9],0.156 µg/mL
same,MIC,Streptococcus pneumoniae [10],0.313 µg/mL
same,MIC,Enterococcus faecium [11],10 µg/mL
same,MIC,Staphylococcus aureus [12],0.078 µg/mL
same,MIC,Staphylococcus aureus [13],5 µg/mL
same,MIC,Streptococcus pyogenes,0.156 µg/mL
same,MIC,Bacillus thuringiensis [14],0.078 µg/mL
same,MIC,Staphylococcus aureus [15],0.078 µg/mL
same,MIC,Enterococcus faecium [16],40 µg/mL
same,MIC,Staphylococcus aureus [17],10 µg/mL
same,MIC,Pseudomonas aeruginosa,0.313 µg/mL
same,MIC,Staphylococcus aureus [18],0.156 µg/mL
same,MIC,Enterococcus faecalis [19],0.313 µg/mL
same,CC50,[20],> 80 µg/mL
same,MIC,Enterococcus faecium [21],80 µg/mL
same,MIC,Staphylococcus aureus [22],20 µg/mL
same,MIC,Streptococcus pneumoniae [23],0.313 µg/mL
same,MIC,Streptococcus pneumoniae [24],0.156 µg/mL
same,MIC,Bacillus thuringiensis [25],0.156 µg/mL
same,MIC,Enterococcus faecalis [26],0.313 µg/mL
same,MIC,Enterococcus faecalis [27],0.313 µg/mL
same,MIC,Streptococcus pneumoniae [28],0.625 µg/mL
same,MIC,Bacillus cereus [29],0.078 µg/mL
same,MIC,Staphylococcus aureus [30],80 µg/mL
same,MIC,[31],0.078 µg/mL
same,MIC,Klebsiella pneumoniae,0.156 µg/mL
same,selectivity ratio,[32],> 1000
same,MIC,Bacillus subtilis [33],0.039 µg/mL
same,MIC,Staphylococcus aureus [34],40 µg/mL
same,IC50,[1],5.6 µM
same,MIC,Bacillus cereus [35],0.078 µg/mL
same,MIC,Staphylococcus aureus [36],5 µg/mL
same,MIC,Bacillus anthracis,0.039 µg/mL
same,IC50,[2],4.2 µM
same,MIC,Staphylococcus aureus [37],0.078 µg/mL
same,MIC,Streptococcus pneumoniae [38],0.625 µg/mL
same,MIC,Staphylococcus aureus [39],20 µg/mL
same,MIC,Staphylococcus aureus [40],80 µg/mL
